From the array DNA melting data of Ke et al. (doi:10.1101/2024.01.08.574731)

Tests used:
[1] = folding enthalpy; higher = less favourable; fluorescence melt of hairpins on a sequencing array, two-state fit; conditions: sodium 0.088 M
In short: (§1)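 Folding enthalpy and melting temperature come from bootstrapped two-state fits to Cy3 fluorescence of library hairpins carrying annealed Cy3 and quencher oligos on a sequenced MiSeq flow cell. Imaging was done in 50 mM Na-HEPES pH 8.0, 25 mM NaCl, stepping by 2.5 °C up to 60 °C, and signals were normalised to pre-quench Cy3 and to control constructs. Results of four replicates were combined by inverse variance, and fitted temperatures were raised by 9.35 °C to match UV melts.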

[2] = melting temperature; fluorescence melt of hairpins on a sequencing array, two-state fit, raised by 9.35 °C to match UV melts; conditions: sodium 0.088 M
In short: as §1

Row | Sequence | folding enthalpy [1] | Tm [2]
1 | GTTGCTGGAAACAGCAGC (.(((((....))))).) | -26.3 kcal/mol | 54.5 °C
2 | GTTGCTGGAAACAGTAAC (((.(((....))).))) | -29 kcal/mol | 47 °C
3 | GTTGCTGGAAACGGCAAC (((((.(....).))))) | -43.6 kcal/mol | 55.2 °C
4 | GTTGGACGAAAGTCAAAC (((.(((....))).))) | -26.9 kcal/mol | 50.9 °C
5 | GTTGGACGAAAGTCTAAC (((.(((....))).))) | -26.3 kcal/mol | 51.4 °C
6 | GTTGGAGAAATCCAAC ((((((....)))))) | -32 kcal/mol | 52 °C
7 | GTTGGCCGAAAGGCGAAC (((.(((....))).))) | -26.6 kcal/mol | 57.4 °C
8 | GTTGGCGAAAGCCGGAAC ((((((....)))..))) | -7.97 kcal/mol | 27.8 °C
9 | GTTGGCGGAAACGCTAGC (.(.(((....))).).) | -13.2 kcal/mol | 34.5 °C
10 | GTTGGGGGAAACCCCGAC ((.((((....)))).)) | -24.2 kcal/mol | 56.6 °C
11 | GTTGGGGGAAACCCTAGC (.(.(((....))).).) | -9.75 kcal/mol | 24.6 °C
12 | GTTGGGGGAAACCTCAAC ((((.((....)).)))) | -32 kcal/mol | 47.8 °C
13 | GTTGGGGGAAACCTCAGC (.((.((....)).)).) | -17.4 kcal/mol | 31 °C
14 | GTTGGTGGAAACACTGAC ((..(((....)))..)) | -15.9 kcal/mol | 34.8 °C
15 | GTTGGTGGAAACGTCAAC ((((..(....)..)))) | -16.1 kcal/mol | 33.5 °C
16 | GTTGTACCGAAAGGTAAC (((..(((....)))))) | -23.7 kcal/mol | 47.4 °C
17 | GTTGTACGAAAGTAAAC (((.(((....)))))) | -21.9 kcal/mol | 39.7 °C
18 | GTTGTACGAAAGTAGAAC (((.(((....))).))) | -30.1 kcal/mol | 44 °C
19 | GTTGTATCGAAAGATAAC (((..(((....)))))) | -27.3 kcal/mol | 37.1 °C
20 | GTTGTCGAAAGACAAAAC ((((((....)))..))) | -13.6 kcal/mol | 36.9 °C
21 | GTTGTCGAAAGACAAC ((((((....)))))) | -27.7 kcal/mol | 67.5 °C
22 | GTTGTCGAAAGACATAAC ((((((....)))..))) | -13.3 kcal/mol | 32.6 °C
23 | GTTGTCGAAAGACTGAAC ((((((....)))..))) | -11.3 kcal/mol | 30.7 °C

Row | Sequence | folding enthalpy [1] | Tm [2]
24 | GTTGTCGGAAACAACAAC (((((.(....).))))) | -23.4 kcal/mol | 40.2 °C
25 | GTTGTCTCGAAAGAGAAC (((..(((....)))))) | -22.2 kcal/mol | 46.1 °C
26 | GTTGTGACGAAAGTCAAC (((..(((....)))))) | -21.6 kcal/mol | 49.7 °C
27 | GTTGTGTCGAAAGACAAC (((..(((....)))))) | -24.9 kcal/mol | 51.1 °C
28 | GTTGTTGGAAACAATAGC (.(.(((....))).).) | -11.9 kcal/mol | 31.2 °C
29 | GTTGTTGGAAACAATGAC ((..(((....)))..)) | -13.9 kcal/mol | 38.5 °C
30 | GTTTAACGAAAGTTTAAC (((.(((....))).))) | -23.4 kcal/mol | 36.2 °C
31 | GTTTAAGGAAACTTAAAC (((((((....))))))) | -40.6 kcal/mol | 46.5 °C
32 | GTTTACCGAAAGGTAAC (((.(((....)))))) | -12.7 kcal/mol | 44.2 °C
33 | GTTTACGAAAGTAGAAC ((((((....))).))) | -11.3 kcal/mol | 27.2 °C
34 | GTTTACGGAAACGCAAAC ((((.((....)).)))) | -27.7 kcal/mol | 37.3 °C
35 | GTTTACGGAAACGTAAGC (.(((((....))))).) | -22.4 kcal/mol | 41.5 °C
36 | GTTTAGAAATAAAC (((((....))))) | -9.32 kcal/mol | 28.4 °C
37 | GTTTCACGAAAGTGCAAC (((.(((....))).))) | -26.9 kcal/mol | 41.1 °C
38 | GTTTCCGAAAGGAAAAAC ((((((....)))..))) | -15.1 kcal/mol | 36.8 °C
39 | GTTTCCGAAAGGAAGAAC ((((((....)))..))) | -11.1 kcal/mol | 30.9 °C
40 | GTTTCCGAAAGGAGAAAC ((((((....)))..))) | -16.8 kcal/mol | 32.5 °C
41 | GTTTCCGAAAGGAGTAAC ((((((....)))..))) | -12.6 kcal/mol | 28.8 °C
42 | GTTTCCGAAAGGATTAAC ((((((....)))..))) | -11.6 kcal/mol | 28.6 °C
43 | GTTTCCGGAAACAGAAAC (((((.(....).))))) | -13.2 kcal/mol | 35.1 °C
44 | GTTTCCGGAAACGGAAGC (.(((((....))))).) | -16.7 kcal/mol | 49.3 °C
45 | GTTTCGGGAAACCGAGAC ((.((((....)))).)) | -21.4 kcal/mol | 47.3 °C
46 | GTTTCGGGAAACTGAAAC (((((.(....).))))) | -27.5 kcal/mol | 46.9 °C

Row | Sequence | folding enthalpy [1] | Tm [2]
47 | GTTTCTGGAAACAGAAAC (((((((....))))))) | -43.3 kcal/mol | 55.1 °C
48 | GTTTCTGGAAACAGAAGC (.(((((....))))).) | -26.3 kcal/mol | 39.5 °C
49 | GTTTCTGGAAACAGAGAC ((.((((....)))).)) | -26.9 kcal/mol | 37.2 °C
50 | GTTTGACGAAAGTCCAAC (((.(((....))).))) | -20.6 kcal/mol | 40.5 °C
51 | GTTTGACGAAAGTCTAAC (((.(((....))).))) | -25 kcal/mol | 47.7 °C
52 | GTTTGAGGAAACTTGAAC (((..((....))..))) | -17.3 kcal/mol | 33.1 °C
53 | GTTTGCCCGAAAGGGAAC (((..(((....)))))) | -11.3 kcal/mol | 32.5 °C
54 | GTTTGCGAAAGCAAAAC ((((((....))).))) | -17.4 kcal/mol | 52.6 °C
55 | GTTTGCGAAAGCAAGAAC ((((((....)))..))) | -10 kcal/mol | 36.7 °C
56 | GTTTGCGAAAGCATAAC ((((((....))).))) | -17.3 kcal/mol | 43 °C
57 | GTTTGCGGAAACGTAGAC ((.(.((....)).).)) | -20.5 kcal/mol | 30.7 °C
58 | GTTTGCTCGAAAGAGAAC (((..(((....)))))) | -14.7 kcal/mol | 27 °C
59 | GTTTGGCGAAAGCCGAAC (((.(((....))).))) | -20.6 kcal/mol | 58.8 °C
60 | GTTTGGGGAAACCCAAAC (((((((....))))))) | -42.3 kcal/mol | 59 °C
61 | GTTTGGGGAAACCCAAGC (.(((((....))))).) | -21.9 kcal/mol | 43.5 °C
62 | GTTTGGTCGAAAGACAAC (((..(((....)))))) | -13.2 kcal/mol | 31.4 °C
63 | GTTTGTACGAAAGTAAAC (((..(((....)))))) | -24.3 kcal/mol | 32.8 °C
64 | GTTTGTCCGAAAGGAAAC (((..(((....)))))) | -18.9 kcal/mol | 35.9 °C
65 | GTTTGTGCGAAAGCAAAC (((..(((....)))))) | -18.2 kcal/mol | 41.5 °C
66 | GTTTGTGGAAACACAGAC ((.((((....)))).)) | -23.6 kcal/mol | 43.9 °C
67 | GTTTTACGAAAGTATAAC (((.(((....))).))) | -23.9 kcal/mol | 37.5 °C
68 | GTTTTAGAAATAAAAC ((((((....)))))) | -22.3 kcal/mol | 36.7 °C
